Experiments:
Adenosine receptor A1 [1] = target: T1, Adenosine receptor A1 (Homo sapiens, UniProt P30542); test: Displacement of [3H]DPCPX from human Adenosine A1 receptor expressed in CHO cells; assay type: cell-based
T1 sequence (P30542 whole entry): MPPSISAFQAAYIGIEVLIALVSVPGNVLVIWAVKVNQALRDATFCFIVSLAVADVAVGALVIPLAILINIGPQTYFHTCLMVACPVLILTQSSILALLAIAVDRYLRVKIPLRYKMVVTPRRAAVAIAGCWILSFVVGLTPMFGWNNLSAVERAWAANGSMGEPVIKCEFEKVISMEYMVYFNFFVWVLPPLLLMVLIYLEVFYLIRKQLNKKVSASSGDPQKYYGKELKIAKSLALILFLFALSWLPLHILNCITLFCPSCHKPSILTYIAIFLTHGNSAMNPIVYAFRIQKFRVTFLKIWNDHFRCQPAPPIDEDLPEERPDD
Method in brief: (§1)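 Human recombinant A1 receptor in CHO cell membranes, resuspended in 50 mM Tris HCl pH 7.4. Displacement run 120 min at 25 °C with 1 nM [3H]DPCPX, 50 µg protein per assay, and at least six to eight test concentrations. Nonspecific binding defined with CHA. Bound and free separated on glass-fiber filters; filter radioactivity counted. n = 3-6.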

Adenosine receptor A2b [2] = target: T2, Adenosine receptor A2b (Homo sapiens, UniProt P29275); test: Displacement of [3H]DPCPX binding at human Adenosine A2B receptor expressed in HEK293 cells; assay type: cell-based
T2 sequence (P29275 whole entry): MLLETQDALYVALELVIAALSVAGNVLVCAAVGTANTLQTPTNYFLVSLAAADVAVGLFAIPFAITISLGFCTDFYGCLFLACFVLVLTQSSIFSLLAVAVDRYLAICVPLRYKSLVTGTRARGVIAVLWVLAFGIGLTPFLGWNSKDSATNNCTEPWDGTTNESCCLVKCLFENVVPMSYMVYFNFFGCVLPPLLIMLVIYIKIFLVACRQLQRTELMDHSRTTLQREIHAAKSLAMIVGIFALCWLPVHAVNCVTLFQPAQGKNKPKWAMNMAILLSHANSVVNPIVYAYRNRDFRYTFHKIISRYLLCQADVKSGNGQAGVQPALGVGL
Method in brief: (§2)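 Membranes from HEK-293 cells with human recombinant A2B receptor. Incubation 60 min at 25 °C in 50 mM Tris HCl, 10 mM MgCl2, 1 mM EDTA, 0.1 mM benzamidine, pH 7.4, with 2 IU/mL adenosine deaminase and 40 nM [3H]DPCPX. At least six to eight test concentrations. Nonspecific binding defined with NECA. n = 3-6.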

Adenosine receptor A3 [3] = target: T3, Adenosine receptor A3 (Homo sapiens, UniProt P0DMS8); test: Displacement of [3H]MRE3008-F20 from human Adenosine A3 receptor expressed in HEK cells; range 31-50; assay type: cell-based, HEK293
T3 sequence (P0DMS8 whole entry): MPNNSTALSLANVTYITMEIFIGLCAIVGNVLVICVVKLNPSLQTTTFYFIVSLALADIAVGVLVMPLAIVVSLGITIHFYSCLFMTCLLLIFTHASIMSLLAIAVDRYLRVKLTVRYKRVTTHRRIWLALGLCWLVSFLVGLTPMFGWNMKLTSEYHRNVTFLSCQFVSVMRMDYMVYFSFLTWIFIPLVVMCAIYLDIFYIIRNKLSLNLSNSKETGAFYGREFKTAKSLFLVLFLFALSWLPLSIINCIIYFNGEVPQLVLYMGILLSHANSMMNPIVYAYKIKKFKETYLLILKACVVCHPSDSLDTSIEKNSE

Adenosine receptor A2a [4] = target: T4, Adenosine receptor A2a (Homo sapiens, UniProt P29274); test: Displacement of [3H]SCH-58261 from human Adenosine A2A receptor expressed in HEK293 cells; range 199-311; assay type: cell-based
T4 sequence (P29274 whole entry): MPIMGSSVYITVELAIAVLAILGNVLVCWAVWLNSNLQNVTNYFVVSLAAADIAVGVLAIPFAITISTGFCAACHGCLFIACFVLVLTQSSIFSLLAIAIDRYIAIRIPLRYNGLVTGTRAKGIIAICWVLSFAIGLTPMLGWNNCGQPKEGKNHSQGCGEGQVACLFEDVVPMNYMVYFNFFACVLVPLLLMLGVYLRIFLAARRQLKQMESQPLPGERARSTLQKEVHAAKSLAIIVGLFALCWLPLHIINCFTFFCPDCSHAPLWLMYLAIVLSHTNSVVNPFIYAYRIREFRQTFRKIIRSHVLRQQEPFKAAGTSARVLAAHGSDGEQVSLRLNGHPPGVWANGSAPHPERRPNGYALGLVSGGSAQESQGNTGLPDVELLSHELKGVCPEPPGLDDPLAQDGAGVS

[5] = target: Adenosine receptors; A2b & A3 (Homo sapiens) (UniProt P29275+P0DMS8); test: Selectivity ratio (h2B/hA3); assay type: protein assay
[6] = target: Adenosine receptors; A1 & A3 (Homo sapiens) (UniProt P30542+P0DMS8); test: Selectivity ratio (hA1/hA3); assay type: protein assay
Adenosine receptor A3 [7] = target: T3, Adenosine receptor A3; test: Displacement of specific [3H]MRE3008-F20 binding at human Adenosine A3 receptor expressed in HEK cells; value ranges from 39-55; assay type: cell-based, HEK293
Adenosine receptor A2a [8] = target: T4, Adenosine receptor A2a; test: Displacement of [3H]SCH-58261 from human Adenosine A2A receptor expressed in HEK293 cells; range 300-414; assay type: cell-based
Adenosine receptor A1 [9] = target: T1, Adenosine receptor A1; test: Displacement of [3H]DPCPX from human Adenosine A1 receptor expressed in CHO cells; range 389-640; assay type: cell-based; method in brief: as §1
Adenosine receptor A3 [10] = target: T3, Adenosine receptor A3; test: Displacement of [3H]MRE3008-F20 from human Adenosine A3 receptor expressed in HEK cells; range 0.29-0.47; assay type: cell-based, HEK293
Adenosine receptor A2a [11] = target: T4, Adenosine receptor A2a; test: Displacement of [3H]SCH-58261 from human Adenosine A2A receptor expressed in HEK293 cells; range 30-54; assay type: cell-based
Adenosine receptor A2b [12] = target: T2, Adenosine receptor A2b; test: Displacement of [3H]DPCPX from human Adenosine A2B receptor expressed in HEK293 cells; range 261-336; assay type: cell-based; method in brief: as §2
Adenosine receptor A2b [13] = target: T2, Adenosine receptor A2b; test: Displacement of [3H]DPCPX from human Adenosine A2B receptor expressed in HEK293 cells; range 115-143; assay type: cell-based
Method in brief: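 Competition binding on membranes of HEK-293 cells carrying recombinant human A2B receptor. Incubation 60 min at 25 °C in 50 mM Tris HCl pH 7.4 with 10 mM MgCl2, 1 mM EDTA, 0.1 mM benzamidine and 2 IU/mL adenosine deaminase. Radioligand 40 nM [3H]DPCPX, at least six to eight test concentrations. NECA defined nonspecific binding. Bound ligand separated on glass-fibre filters and counted; n = 3-6.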

Adenosine receptor A1 [14] = target: T1, Adenosine receptor A1; test: Displacement of [3H]DPCPX from human Adenosine A1 receptor expressed in CHO cells; range 351-526; assay type: cell-based
Method in brief: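 Competition binding on membranes of CHO cells stably expressing human A1 receptor, resuspended in 50 mM Tris HCl pH 7.4. Incubation 120 min at 25 °C with 1 nM [3H]DPCPX, 50 µg protein per assay and at least six to eight test concentrations. CHA defined nonspecific binding. Bound ligand separated on glass-fibre filters and counted; n = 3-6.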

Adenosine receptor A3 [15] = target: T3, Adenosine receptor A3; test: Displacement of [3H]MRE3008-F20 from human Adenosine A3 receptor expressed in HEK cells; range 0.23-0.36; assay type: cell-based, HEK293
Adenosine receptor A3 [16] = target: T3, Adenosine receptor A3; test: Inhibition of IB-MECA agonist-mediated cAMP production in membranes of CHO cells expressing human Adenosine A3 receptor; range 1.2-4.9; assay type: functional, cell-based
Method in brief: (§3)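 Human A3-CHO membranes (in 50 mM Tris HCl, 10 mM MgCl2, 1 mM EDTA, pH 7.4) were preincubated for 10 min at 37 °C with 5 µM GTP, 0.5 mM Ro 20-1724 and 2.0 IU/mL adenosine deaminase. IB-MECA (100 nM) or antagonist was then added with 1 mM ATP and forskolin for 10 min. The reaction was stopped by 2 min boiling. cAMP was measured by [3H]cAMP competitive protein binding using beef adrenal binding protein, 150 min at 4 °C.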

Adenosine receptor A2a [17] = target: T4, Adenosine receptor A2a; test: Displacement of [3H]SCH-58261 from human Adenosine A2A receptor expressed in HEK293 cells; range 162-200; assay type: cell-based
Adenosine receptor A3 [18] = target: T3, Adenosine receptor A3; test: Inhibition of IB-MECA agonist-mediated cAMP production in membranes of CHO cells expressing human Adenosine A3 receptor; assay type: functional, cell-based; method in brief: as §3
Adenosine receptor A3 [19] = target: T3, Adenosine receptor A3; test: Displacement of [3H]MRE3008-F20 from human Adenosine A3 receptor expressed in HEK cells; range 0.13-0.20; assay type: cell-based, HEK293
Adenosine receptor A1 [20] = target: T1, Adenosine receptor A1; test: biochemical
Adenosine receptor A2b [21] = target: T2, Adenosine receptor A2b; test: biochemical
Adenosine receptor A2a [22] = target: T4, Adenosine receptor A2a; test: biochemical

CCn1cc2c(nc(NC(=O)Nc3ccc(S(=O)(=O)O)cc3)n3nc(-c4ccco4)nc23)n1
Ki (Adenosine receptor A1 [1]): > 10000 nM | Ki (Adenosine receptor A2b [2]): > 10000 nM | Ki (Adenosine receptor A3 [3]): 40 nM | Ki (Adenosine receptor A2a [4]): 249 nM | Ratio [5]: > 250 | Ratio [6]: > 250

CCCCn1cc2c(nc(NC(=O)Nc3ccc(S(=O)(=O)O)cc3)n3nc(-c4ccco4)nc23)n1
Ki (Adenosine receptor A1 [1]): > 10000 nM | Ki (Adenosine receptor A2b [2]): > 10000 nM | Ki (Adenosine receptor A3 [7]): 47 nM | Ki (Adenosine receptor A2a [8]): 352 nM | Ratio [5]: > 213 | Ratio [6]: > 213

CCn1cc2c(nc(NC(=O)Nc3ccc(Br)cc3)n3nc(-c4ccco4)nc23)n1
Ki (Adenosine receptor A1 [9]): 500 nM | Ki (Adenosine receptor A3 [10]): 0.37 nM | Ki (Adenosine receptor A2a [11]): 40 nM | Ki (Adenosine receptor A2b [12]): 296 nM | Ratio [5]: 800 | Ratio [6]: 1350

Cn1cc2c(nc(NC(=O)Nc3ccc(Cl)cc3)n3nc(-c4ccco4)nc23)n1
Ki (Adenosine receptor A2b [13]): 128 nM | Ki (Adenosine receptor A1 [14]): 430 nM | Ki (Adenosine receptor A3 [15]): 0.29 nM | IC50 (Adenosine receptor A3 [16]): 2.4 nM | Ki (Adenosine receptor A2a [17]): 180 nM | Ratio [5]: 441 | Ratio [6]: 1480

Cn1cc2c(nc(NC(=O)Nc3ccccc3)n3nc(-c4ccco4)nc23)n1
IC50 (Adenosine receptor A3 [18]): 2 nM | Ki (Adenosine receptor A3 [19]): 0.16 nM | Ratio [5]: 1390 | Ratio [6]: 3710 | Ki (Adenosine receptor A1 [20]): 594 nM | Ki (Adenosine receptor A2b [21]): 222 nM | Ki (Adenosine receptor A2a [22]): 381 nM

Reference: ChEMBL document CHEMBL1136016, “Synthesis, biological activity, and molecular modeling investigation of new pyrazolo[4,3-e]-1,2,4-triazolo[1,5-c]pyrimidine derivatives as human A(3) adenosine receptor antagonists” (J Med Chem, 2002)
